# Results published in ChEMBL document CHEMBL1133173, “Isoxazolines as potent antagonists of the integrin alpha(v)beta(3)” (J Med Chem, 2000).
# pIC50: −log10 of the molar value.
# Target: Integrin alpha-V/beta-3 (Homo sapiens, UniProt P05106+P06756)
# Assay: Inhibition of vitronectin receptor (alpha V beta 3), expressed on human 293 cells, binding to immobilized fibrinogen
# Type: cell-based, HEK293
# Method in brief: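 Human 293 cells stably transfected with human β3 plus a lacZ reporter (293β3z clone). Cells at 10⁶ viable cells/mL in MCDB131/20 mM HEPES pH 7.0 with 0.2% DMSO are preincubated with compound for 15 min at 37 °C. They are then added at 10⁵ cells/well to glycine-purified human fibrinogen-coated, BSA-blocked wells for 1 h at 37 °C, 5% CO₂. Adherent cells are lysed and β-galactosidase is read by chemiluminescence against a purified enzyme standard curve. Nonspecific binding is defined with 1 μM of a reference antagonist.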
# Integrin alpha-V/beta-3, sequence (P05106 27-788 limits assumed): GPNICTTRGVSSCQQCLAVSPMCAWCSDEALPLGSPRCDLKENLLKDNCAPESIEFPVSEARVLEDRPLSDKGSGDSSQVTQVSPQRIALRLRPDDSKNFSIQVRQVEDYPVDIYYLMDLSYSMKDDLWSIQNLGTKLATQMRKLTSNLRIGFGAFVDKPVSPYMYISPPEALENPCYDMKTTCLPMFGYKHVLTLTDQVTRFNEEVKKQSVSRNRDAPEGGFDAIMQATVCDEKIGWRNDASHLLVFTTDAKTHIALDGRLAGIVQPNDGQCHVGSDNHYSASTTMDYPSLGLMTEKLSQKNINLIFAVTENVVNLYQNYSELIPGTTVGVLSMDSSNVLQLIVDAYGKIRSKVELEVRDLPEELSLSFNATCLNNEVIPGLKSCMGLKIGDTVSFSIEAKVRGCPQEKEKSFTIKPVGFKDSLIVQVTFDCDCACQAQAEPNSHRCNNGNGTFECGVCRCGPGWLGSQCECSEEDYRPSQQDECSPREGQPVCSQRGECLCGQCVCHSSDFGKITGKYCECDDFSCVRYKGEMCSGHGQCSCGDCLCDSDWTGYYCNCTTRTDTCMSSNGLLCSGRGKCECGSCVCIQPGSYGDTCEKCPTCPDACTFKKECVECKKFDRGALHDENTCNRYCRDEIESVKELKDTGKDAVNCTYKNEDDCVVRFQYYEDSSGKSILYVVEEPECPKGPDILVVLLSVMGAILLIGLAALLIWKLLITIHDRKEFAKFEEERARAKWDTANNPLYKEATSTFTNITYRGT
# Integrin alpha-V/beta-3, sequence (P06756 31-889 limits assumed): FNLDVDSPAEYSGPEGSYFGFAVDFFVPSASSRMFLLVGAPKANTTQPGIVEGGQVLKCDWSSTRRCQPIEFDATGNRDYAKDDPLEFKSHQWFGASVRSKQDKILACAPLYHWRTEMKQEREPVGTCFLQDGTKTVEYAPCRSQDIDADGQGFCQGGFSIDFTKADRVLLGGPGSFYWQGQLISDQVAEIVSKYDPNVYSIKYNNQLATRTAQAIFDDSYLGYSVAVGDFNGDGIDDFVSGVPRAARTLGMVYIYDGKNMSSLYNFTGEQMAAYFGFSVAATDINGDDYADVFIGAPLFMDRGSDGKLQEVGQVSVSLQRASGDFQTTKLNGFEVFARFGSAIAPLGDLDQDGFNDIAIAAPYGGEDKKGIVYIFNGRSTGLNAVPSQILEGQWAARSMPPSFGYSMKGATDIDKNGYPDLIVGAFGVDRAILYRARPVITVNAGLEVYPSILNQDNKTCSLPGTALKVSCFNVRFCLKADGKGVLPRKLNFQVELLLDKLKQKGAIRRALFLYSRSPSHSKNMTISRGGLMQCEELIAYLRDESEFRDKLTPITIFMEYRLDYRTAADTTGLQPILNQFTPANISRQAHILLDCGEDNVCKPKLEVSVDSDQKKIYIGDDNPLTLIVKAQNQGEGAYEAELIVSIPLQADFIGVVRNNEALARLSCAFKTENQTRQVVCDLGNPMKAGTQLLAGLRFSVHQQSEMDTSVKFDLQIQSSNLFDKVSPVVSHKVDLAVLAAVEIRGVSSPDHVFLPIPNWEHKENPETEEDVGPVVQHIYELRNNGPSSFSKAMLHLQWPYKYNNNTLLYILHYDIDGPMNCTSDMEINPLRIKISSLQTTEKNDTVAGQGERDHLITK
# Integrin alpha-V/beta-3, sequence (P06756 891-1048 limits assumed): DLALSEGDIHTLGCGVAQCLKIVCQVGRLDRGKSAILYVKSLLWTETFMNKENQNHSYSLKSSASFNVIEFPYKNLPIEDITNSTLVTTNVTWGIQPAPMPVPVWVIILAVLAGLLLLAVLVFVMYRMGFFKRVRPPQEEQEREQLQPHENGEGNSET
row,Compound,pIC50
1,N[C@@H](CNC(=O)C1=NOC(CCCCNc2ncc[nH]2)C1)C(=O)O (stereo not given in full),< 6.00
2,Cc1cc(C)c(S(=O)(=O)N[C@@H](CNC(=O)C2=NOC(CCNc3ncc[nH]3)C2)C(=O)O)c(C)c1 (stereo not given in full),6.97
3,O=C(NC[C@H](NS(=O)(=O)c1ccccc1)C(=O)O)C1=NOC(CCCCNc2ccccn2)C1 (stereo not given in full),7.09
4,Cc1cc(C)c(S(=O)(=O)N[C@@H](CNC(=O)C2=NOC(CCCc3cccc(N)n3)C2)C(=O)O)c(C)c1 (stereo not given in full),7.59
5,Cc1cccc(Cl)c1S(=O)(=O)N[C@@H](CNC(=O)C1=NOC(CCCCNc2ncc[nH]2)C1)C(=O)O (stereo not given in full),8.15
6,Cc1cc(C)c(S(=O)(=O)N[C@@H](CNC(=O)C2=NOC(CCNC(=O)Nc3ncc[nH]3)C2)C(=O)O)c(C)c1 (stereo not given in full),7.47
7,Cc1cc(C)c(S(=O)(=O)N[C@@H](CNC(=O)C2=NOC(CCCCNc3ccccn3)C2)C(=O)O)c(C)c1 (stereo not given in full),7.27
8,CN([C@@H](CNC(=O)C1=NOC(CCCCNc2ccccn2)C1)C(=O)O)S(=O)(=O)c1ccc(-c2ccccc2)cc1 (stereo not given in full),6.89
9,O=C(NC[C@H](NS(=O)(=O)c1ccc(-c2ccccc2)cc1)C(=O)O)C1=NOC(CCCCNc2ncc[nH]2)C1 (stereo not given in full),6.62
10,Cc1cc(C)c(S(=O)(=O)N[C@@H](CNC(=O)C2=NOC(CCCCNS(N)(=O)=O)C2)C(=O)O)c(C)c1 (stereo not given in full),< 6.00
11,Cc1cc(C)c(S(=O)(=O)N[C@@H](CNC(=O)C2=NOC(CCCCNc3nccc4ccccc34)C2)C(=O)O)c(C)c1 (stereo not given in full),< 6.00
12,Cc1cc(C)c(S(=O)(=O)N[C@@H](CNC(=O)C2=NOC(CCCCNc3ncc[nH]3)C2)C(=O)O)c(C)c1 (stereo not given in full),7.82
13,Cc1cc(C)c(S(=O)(=O)N[C@@H](CNC(=O)C2=NOC(CCCCNC(N)=O)C2)C(=O)O)c(C)c1 (stereo not given in full),< 6.00
14,Cc1cc(-c2ccccc2)cc(C)c1S(=O)(=O)N[C@@H](CNC(=O)C1=NOC(CCCCNc2ccccn2)C1)C(=O)O (stereo not given in full),7.36
15,N=C(N)c1ccc(C2=NO[C@@H](CC(=O)NCCC(=O)O)C2)cc1,< 4.00
16,Cc1cc(-c2ccccc2)cc(C)c1S(=O)(=O)N[C@@H](CNC(=O)C1=NOC(CCCCNc2ncc[nH]2)C1)C(=O)O (stereo not given in full),8.06
17,O=C(NC[C@H](NS(=O)(=O)c1c(Cl)cccc1Cl)C(=O)O)C1=NOC(CCCCNc2ncc[nH]2)C1 (stereo not given in full),7.74
18,Cc1cc(C)c(S(=O)(=O)N[C@@H](CNC(=O)C2=NOC(CCCC(=O)Nc3ncc[nH]3)C2)C(=O)O)c(C)c1 (stereo not given in full),7.51
19,Cc1noc(C)c1S(=O)(=O)N[C@@H](CNC(=O)C1=NOC(CCCCNc2ncc[nH]2)C1)C(=O)O (stereo not given in full),7.14
20,Cc1cc(C)c(S(=O)(=O)N[C@H](CNC(=O)C2=NOC(CCCCNc3ncc[nH]3)C2)C(=O)O)c(C)c1 (stereo not given in full),5.55
21,Cc1cc(C)c(S(=O)(=O)N[C@@H](CNC(=O)C2=NOC(CCCCN=C(N)N)C2)C(=O)O)c(C)c1 (stereo not given in full),6.77
22,O=C(NC[C@H](NS(=O)(=O)c1c(Cl)cc(-c2ccccc2)cc1Cl)C(=O)O)C1=NOC(CCCCNc2ncc[nH]2)C1 (stereo not given in full),8.34
23,O=C(NC[C@H](NS(=O)(=O)c1cccc2ccccc12)C(=O)O)C1=NOC(CCCCNc2ncc[nH]2)C1 (stereo not given in full),7.29
24,Cc1cc(C)c(S(=O)(=O)N[C@@H](CNC(=O)C2=NOC(CCCc3c[nH]c(N)n3)C2)C(=O)O)c(C)c1 (stereo not given in full),7.34
25,O=C(NC[C@H](NS(=O)(=O)c1cccc2ccccc12)C(=O)O)C1=NOC(CCCCNc2ccccn2)C1 (stereo not given in full),6.80
26,Cc1cc(C)c(S(=O)(=O)N[C@@H](CNC(=O)C2=NOC(CCCCNc3cc4ccccc4cn3)C2)C(=O)O)c(C)c1 (stereo not given in full),< 6.00
27,Cc1cc(C)c(S(=O)(=O)N[C@@H](CNC(=O)C2=NOC(CCCCNC3=NCCN3)C2)C(=O)O)c(C)c1 (stereo not given in full),7.21
28,CC(C)c1ccc(S(=O)(=O)N[C@@H](CNC(=O)C2=NOC(CCCCNc3ccccn3)C2)C(=O)O)cc1 (stereo not given in full),6.77
29,O=C(NC[C@H](NS(=O)(=O)c1ccccc1)C(=O)O)C1=NOC(CCCCNc2ncc[nH]2)C1 (stereo in doubt; 3cc),7.97
30,O=C(NC[C@H](NS(=O)(=O)c1ccccc1)C(=O)O)C1=NOC(CCCCNc2ncc[nH]2)C1 (stereo in doubt; 3q),7.18
